# Laboratory results reported in publication PMC2699564 (Journal of medicinal chemistry, 2009).
# Legend:
# [1] = test system: RIF tumors; test: In vivo biodistribution of ^124I-labeled compounds; parameters: species or system C3H mice; settings: for tumor uptake compared among compounds 1-3 / tumor uptake: RIF tumor; for tumor uptake compared among compounds 1-3 / liver and spleen uptake compared among compounds 1-3: 24-96 h post injection; for tumor uptake: ^124I-labeled, i.v.; for liver and spleen uptake compared among compounds 1-3: C3H mice
# Outline: (§1)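 ¹²⁴I-labeled test compound (radiochemical purity >95%, in saline with 10% ethanol) given via tail vein at 15–200 μCi; 3–4 mice per compound/time point. Sacrificed at 24, 48, 72 and 96 h. Blood, tumor, heart, liver, spleen, kidney, lung, muscle, gut and stomach removed and weighed. Activity measured by gamma well counter; uptake expressed as %ID/g; mean of 3 or 4 mice.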
# [2] = test system: RIF tumors; test: In vivo PDT efficacy; parameters: species or system C3H mice; settings: for tumor free mice (tumor cure) / tumor free mice (tumor cure) at day 60: 665 nm, 135 J/cm^2, 75 mW/cm^2 at 24 h post-injection, five mice/group; for toxicity (deaths post PDT): 135 J/cm^2, five mice/group
# Outline: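 Female C3H/HeJ mice received 2×10^5 RIF cells intradermally in HBSS lacking Ca²⁺/Mg²⁺. At 4–5 mm tumors, hair was removed and test compound given i.v. the day before light, at 0.5, 1.0 or 1.5 μmol/kg, five mice/group. At 24 h, mice were restrained unanaesthetised and tumor irradiated with dye laser at 665 nm: 1 cm², 75 mW/cm², 135 J/cm², 30 min. Mice were watched daily for weight loss, scabbing and regrowth; V = (L × W²)/2. Sacrificed at 400 mm³; cured if no regrowth by day 60.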
# [3] = test system: Colon-26 tumors; test: In vivo biodistribution of ^124I-labeled 1; parameters: species or system BALB/c mice; settings: for tumor uptake: Colon-26 tumor, ^124I-labeled, i.v.
# Outline: as §1
# [4] = test system: RIF tumor; test: microPET imaging, RUV and relative tumor activity, RIF tumor; assay type: in vivo
# [5] = test system: Colon-26 tumor; test: microPET imaging, RUV and relative tumor activity, Colon-26 tumor; assay type: in vivo
# [6] = test system: radiation-induce fibrosarcoma (RIF) cells; test: In vitro photosensitizing efficacy; assay type: cell-based; settings: 24 h incubation, 0.25 μM (Figure 8), light 0-4 J/cm^2, MTT
# [7] = test system: RIF cells; test: In vitro cell uptake by fluorescence, RIF cells; assay type: cell-based
# Outline: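 RIF cells incubated with test compound; cellular uptake read by fluorescence at 3 and 24 h post-incubation.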
# [8] = test system: Colon-26 cells; test: In vitro cell uptake, Colon-26 cells; assay type: cell-based
smiles,measurement,setting,value
"CCC1=C(C)c2cc3[nH]c(cc4nc(c5c6[nH]c(cc1n2)c(C)c6C(=O)C5)[C@@H](CCC(=O)OC)[C@@H]4C)c(C)c3C(C)OCc1cccc([124I])c1 (some centres unmarked) [Compound 1, 3-{1′-(m-iodobenzyloxy)ethyl}pyropheophorbide-a methyl ester]",tumor uptake compared among compounds 1-3,[1],highest tumor uptake value at 24 and 48 hrs time points
same,tumor uptake,[1]; 24 h post injection,4.1 %ID/g
same,tumor uptake,[1]; 48 h post injection,2.1 %ID/g
same,tumor uptake,[1]; 72 h post injection,0.8 %ID/g
same,tumor uptake,[1]; 96 h post injection,0.6 %ID/g
same,tumor free mice (tumor cure),[2]; 1.00 μmole/kg i.v.,one out of five mice was tumor free
same,tumor free mice (tumor cure) at day 60,[2]; 1.5 μmol/kg i.v.,four out of five mice were tumor free
same,tumor uptake in Colo-26 relative to RIF,[3]; 72 h post injection,3 fold
same,tumor uptake in Colo-26 relative to RIF,[3]; 96 h post injection,3 fold
same,tumor uptake,[3]; 24 h post injection,4.6 %ID/g
same,tumor uptake,[3]; 48 h post injection,4.4 %ID/g
same,tumor uptake,[3]; 72 h post injection,2.5 %ID/g
same,tumor uptake,[3]; 96 h post injection,2.0 %ID/g
same,"blood uptake, BALB/c vs C3H mice",[3]; ^124I-labeled 1,slightly higher blood uptake in BALB/c mice than C3H mice
same,"uptake in other organs, BALB/c vs C3H mice",[3]; ^124I-labeled 1,lower uptake in BALB/c mice than the C3H mice
same,relative tumor activity (tumor activity to whole body activity in image),"[4]; RIF tumor, ^124I-1 about constant over three scans in 3 days",~0.035
same,time of best tumor contrast in PET images,"[4]; both tumor models (RIF and Colon-26), post injection",72 h
same,relative tumor activity over time,[5]; 24-96 h,increasing relative quantity of activity in the tumor
same,relative uptake value (RUV) compared with RIF tumor,[5]; after 48 hours of injection,higher RUV values than RIF tumor
"CCC1=C(C)c2cc3[nH]c(cc4nc(c5c6[nH]c(cc1n2)c(C)c6C(=O)C5)[C@@H](CCC(=O)N[C@@H]1[C@@H](O)[C@H](O)[C@@H](CO)O[C@H]1O)[C@@H]4C)c(C)c3C(C)OCc1cccc([124I])c1 (some centres unmarked) [Compound 2, 3-{1′-(m-iodobenzyloxy)ethyl}-17[2]-(2-amino-2-deoxy)glucosamide-pyropheo phorbide-a]",in vitro PDT efficacy compared to 1,[6],more effective than the corresponding non-carbohydrate analog 1
same,liver and spleen uptake compared among compounds 1-3,[1],lower spleen and liver uptake than 3 but higher than that of 1
same,tumor uptake compared among compounds 1-3,[1],least tumor uptake among all compounds at all time points
same,tumor free mice (tumor cure),[2]; 0.50 μmole/kg i.v.,one out of five mice was tumor free
same,tumor free mice (tumor cure),[2]; 1.00 μmole/kg i.v.,two out of five mice were tumor free
same,toxicity (deaths post PDT),[2]; 1.5 μmol/kg i.v.,two mice died within 24 h post PDT
same,tumor free mice (tumor cure) at day 60,[2]; 1.5 μmol/kg i.v.,two out of remaining three mice were tumor free
same,cell uptake compared to compound 1,[7],higher uptake
same,cell uptake compared to compound 1,[8],higher uptake
"CCC1=C(C)c2cc3[nH]c(cc4nc(c5c6[nH]c(cc1n2)c(C)c6C(=O)C5)[C@@H](CCC(=O)N[C@@H]1O[C@H](CO)[C@H](O)[C@H](O)[C@H]1O)[C@@H]4C)c(C)c3C(C)OCc1cccc([124I])c1 (some centres unmarked) [Compound 3, {1′-(m-iodobenzyloxy)ethyl}-17[2]-(1-amino-1-deoxy)galactosamide-pyro pheophorbide-a]",in vitro PDT efficacy compared to 1,[6],more effective than the corresponding non-carbohydrate analog 1
same,liver and spleen uptake compared among compounds 1-3,[1],considerably higher liver and spleen uptake at all time points
same,tumor uptake compared among compounds 1-3,[1],higher uptake values at the 72 and 96 hrs time points
same,toxicity (deaths post PDT),[2]; 1.00 μmole/kg i.v.,all five mice died within 24h post PDT
same,toxicity (deaths post PDT),[2]; 1.5 μmol/kg i.v.,all five mice died within 24 h post light treatment
same,cell uptake compared to compound 1,[7],higher uptake
same,cell uptake compared to compound 1,[8],higher uptake
